Measured values collected from several papers.
Converted amounts (≈) assume the structure as drawn.

Compound	organism	test	system	setting	measurement	value
C[C@@H]1[C@H](O)[C@@H](C)/C=C/C=C/C=C/C=C/C=C/C=C/C=C/[C@H](O[C@@H]2O[C@H](C)[C@@H](O)[C@H](N)[C@@H]2O)C[C@@H]2O[C@](O)(C[C@@H](O)C[C@@H](O)[C@H](O)CC[C@@H](O)C[C@@H](O)CC(=O)O[C@H]1C)C[C@H](O)[C@H]2C(=O)O	Nakaseomyces glabratus	microbial killing	ATCC90030	–	MFC	0.63 µg/mL (≈ 0.682 µM)
O=C1NC(=S)S/C1=C\c1c2ccccc2c(-c2ccc(N(c3ccccc3)c3ccccc3)cc2)c2ccccc12	Bacillus subtilis	microbial killing, broth dilution	ATCC6633	–	MBC	> 1000 µg/mL
N#CC(=Cc1cn(-c2ccccc2)nc1-c1ccccc1)C1=NC(=O)CS1	Bacillus subtilis	microbial growth, well diffusion	–	100000 µg/mL	inhibition zone	29 mm
O=C1NC(=S)N/C1=C\c1c2ccccc2c(-c2ccc(N(c3ccccc3)c3ccccc3)cc2)c2ccccc12	Bacillus subtilis	microbial killing, broth dilution	ATCC6633	–	MBC	> 1000 µg/mL
N#CC(=Cc1ccccc1O)C1=NC(=O)C(=Cc2cn(-c3ccccc3)nc2-c2ccccc2)S1	Bacillus subtilis	microbial growth, well diffusion	–	100000 µg/mL	inhibition zone	25 mm
O=C(O)c1nc2ccccc2c(=O)n1Cc1cn(-c2ccccc2)nn1	Nakaseomyces glabratus	microbial growth, broth dilution	ATCC90030	24 h	IC50	566 µg/mL
CC(C)Oc1c(NC(=O)c2ccc(NC(=O)[C@H](CC(N)=O)NC(=O)c3ccc(NC(=O)c4ccc(C#N)cn4)cc3)cc2)ccc(C(=O)Nc2ccc(C(=O)O)cc2)c1O	Proteus vulgaris	microbial growth	DSM2140	–	MIC	0.06 µg/mL (≈ 0.0738 µM)
C[C@@H]1[C@H](O)[C@@H](C)/C=C/C=C/C=C/C=C/C=C/C=C/C=C/[C@H](O[C@@H]2O[C@H](C)[C@@H](O)[C@H](N)[C@@H]2O)C[C@@H]2O[C@](O)(C[C@@H](O)C[C@@H](O)[C@H](O)CC[C@@H](O)C[C@@H](O)CC(=O)O[C@H]1C)C[C@H](O)[C@H]2C(=O)O	Cryptococcus neoformans	microbial growth	ATCC90113	–	IC50	0.75 µg/mL
C[C@@H]1[C@H](O)[C@@H](C)/C=C/C=C/C=C/C=C/C=C/C=C/C=C/[C@H](O[C@@H]2O[C@H](C)[C@@H](O)[C@H](N)[C@@H]2O)C[C@@H]2O[C@](O)(C[C@@H](O)C[C@@H](O)[C@H](O)CC[C@@H](O)C[C@@H](O)CC(=O)O[C@H]1C)C[C@H](O)[C@H]2C(=O)O	Cryptococcus neoformans	microbial killing	ATCC90113	–	MFC	2.5 µg/mL (≈ 2.71 µM)
CCCCCCC/C=C/C(=O)N1C(=O)/C(=C(/C)O)C(=O)C1CO (stereo not shown)	Proteus vulgaris	microbial growth	ATCC33420	–	MIC	> 200 µg/mL
Cc1c(NN=C2SC(C(C#N)=Cc3ccc(Cl)cc3)=NC2=O)c(=O)n(-c2ccccc2)n1C	Bacillus subtilis	microbial growth, well diffusion	–	100000 µg/mL	inhibition zone	17 mm
Cc1ccc(-n2cc(Cn3c(C(=O)O)nc4ccccc4c3=O)nn2)cc1	Nakaseomyces glabratus	microbial growth, broth dilution	ATCC90030	24 h	IC50	288 µg/mL
C[C@@H](c1ncncc1F)[C@](O)(Cn1cncn1)c1ccc(F)cc1F	Acanthamoeba polyphaga	parasite growth, resazurin	–	7 days	IC50	55.3 µM
CCCCCCC/C=C/C(=O)N1C(=O)/C(=C(/C)O)C(=O)C1Cc1ccc(O)cc1 (stereo not shown)	Proteus vulgaris	microbial growth	ATCC33420	–	MIC	> 200 µg/mL
O=C(O)c1nc2ccccc2c(=O)n1Cc1cn(-c2ccccc2F)nn1	Nakaseomyces glabratus	microbial growth, broth dilution	ATCC90030	24 h	IC50	174 µg/mL
CCOC(=O)C=c1[nH]c(=O)c(=Cc2cn(-c3ccccc3)nc2-c2ccc(C)cc2)s1	Bacillus subtilis	microbial growth, well diffusion	–	100000 µg/mL	inhibition zone	13 mm
O=C(O)CN1C(=O)/C(=C/c2ccc(-c3ccc(N(c4ccccc4)c4ccccc4)cc3)c3ccccc23)SC1=S	Bacillus subtilis	microbial killing, broth dilution	ATCC6633	–	MBC	1000 µg/mL (≈ 1750 µM)
CC1(C)S[C@@H]2[C@H](NC(=O)[C@H](N)c3ccccc3)C(=O)N2[C@H]1C(=O)O	Listeria monocytogenes	microbial growth, agar dilution	–	26.93 µM	inhibition	100%
O=C(O)c1nc2ccccc2c(=O)n1Cc1cn(-c2ccc(F)cc2)nn1	Nakaseomyces glabratus	microbial growth, broth dilution	ATCC90030	24 h	IC50	422 µg/mL
CCOC(=O)C=c1[nH]c(=O)c(=Cc2cn(-c3ccccc3)nc2-c2ccccc2)s1	Bacillus subtilis	microbial growth, well diffusion	–	100000 µg/mL	inhibition zone	14 mm
CCCCCCC/C=C/C(=O)N1C(=O)/C(=C(\O)C2CCNCC2)C(=O)C1CC(C)C (stereo not shown)	Proteus vulgaris	microbial growth	ATCC33420	–	MIC	200 µg/mL (≈ 478 µM)
CCOC(=O)c1c(N)csc1-c1cn(-c2ccccc2)nc1-c1ccc(C)cc1	Bacillus subtilis	microbial growth, well diffusion	–	100000 µg/mL	inhibition zone	28 mm
O=C1NC(=S)S/C1=C\c1ccc(-c2ccc(N(c3ccccc3)c3ccccc3)cc2)cc1	Bacillus subtilis	microbial killing, broth dilution	ATCC6633	–	MBC	> 1000 µg/mL
Cc1ccc(-c2nn(-c3ccccc3)cc2C=c2sc(=CC#N)[nH]c2=O)cc1	Bacillus subtilis	microbial growth, well diffusion	–	100000 µg/mL	inhibition zone	12 mm
CCCCCCC/C=C/C(=O)N1C(=O)/C(=C(\O)c2ccc(F)cc2)C(=O)C1CC(C)C (stereo not shown)	Proteus vulgaris	microbial growth	ATCC33420	–	MIC	> 200 µg/mL
